According to ChEMBL document CHEMBL3102840, “Synthesis and anti-proliferative activity of aromatic substituted 5-((1-benzyl-1H-indol-3-yl)methylene)-1,3-dimethylpyrimidine-2,4,6(1H,3H,5H)-trione analogs against human tumor cell lines” (2014):

Columns and labels:
Assay type in all cases: functional
TK-10 = test: Cytotoxicity against human TK10 cells assessed as growth inhibition at 10 uM after 48 hrs by SRB assay; details: TK-10, 48 h, read-out: GI
Summary of the method: (§1)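 Single-dose screen at 10µM across the sixty-cell-line panel. Percentage growth is derived from SRB-stain OD taken just before compound exposure, after 48 hrs exposure, and in vehicle-treated controls. Negative values indicate cytotoxicity.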

MDA-MB-468 = test: Cytotoxicity against human MDA-MB-468 cells assessed as growth inhibition at 10 uM after 48 hrs by SRB assay; details: MDA-MB-468, 48 h, read-out: GI; summary of the method: as §1
[1] = Cytotoxicity against human OVCAR5 cells assessed as growth inhibition at 10 uM after 48 hrs by SRB assay; details: OVCAR-5, 48 h, read-out: GI; summary of the method: as §1
A498 = test: Cytotoxicity against human A498 cells assessed as growth inhibition at 10 uM after 48 hrs by SRB assay; details: A498, 48 h, read-out: GI; summary of the method: as §1
NCI-H226 = test: Cytotoxicity against human NCI-H226 cells assessed as growth inhibition at 10 uM after 48 hrs by SRB assay; details: NCI-H226, 48 h, read-out: GI; summary of the method: as §1

CN1C(=O)C(=Cc2cn(Cc3ccccc3Br)c3ccccc23)C(=O)N(C)C1=O
inhibition of growth at 10 µM (TK-10): 105% | inhibition of growth at 10 µM (MDA-MB-468): 56% | inhibition of growth at 10 µM [1]: 75% | inhibition of growth at 10 µM (A498): 74% | inhibition of growth at 10 µM (NCI-H226): -32%

COC(=O)c1ccc2c(c1)c(C=C1C(=O)N(C)C(=O)N(C)C1=O)cn2Cc1ccc(S(=O)(=O)c2ccccc2)cc1
inhibition of growth at 10 µM (TK-10): 100% | inhibition of growth at 10 µM (MDA-MB-468): 88% | inhibition of growth at 10 µM [1]: 108% | inhibition of growth at 10 µM (A498): 83% | inhibition of growth at 10 µM (NCI-H226): 98%

CN1C(=O)C(=Cc2cn(Cc3ccc(F)cc3)c3ccc(Cl)cc23)C(=O)N(C)C1=O
inhibition of growth at 10 µM (TK-10): 19% | inhibition of growth at 10 µM (MDA-MB-468): -70% | inhibition of growth at 10 µM [1]: -19% | inhibition of growth at 10 µM (A498): -95% | inhibition of growth at 10 µM (NCI-H226): -79%

CN1C(=O)C(=Cc2cn(Cc3ccc(C#N)cc3)c3ccccc23)C(=O)N(C)C1=O
inhibition of growth at 10 µM (TK-10): 62% | inhibition of growth at 10 µM (MDA-MB-468): -71% | inhibition of growth at 10 µM [1]: 6% | inhibition of growth at 10 µM (A498): 68% | inhibition of growth at 10 µM (NCI-H226): -72%
